Activity calls are given as the source filed them. The rule behind the calls is not given here.
Legend:
[1] = biological target: T1, Elongation factor 1-alpha 1 (Homo sapiens) (UniProt P68104); assay: Binding affinity to recombinant human eEF1A1 expressed in HEK293 cells by ITC
T1 sequence (whole entry): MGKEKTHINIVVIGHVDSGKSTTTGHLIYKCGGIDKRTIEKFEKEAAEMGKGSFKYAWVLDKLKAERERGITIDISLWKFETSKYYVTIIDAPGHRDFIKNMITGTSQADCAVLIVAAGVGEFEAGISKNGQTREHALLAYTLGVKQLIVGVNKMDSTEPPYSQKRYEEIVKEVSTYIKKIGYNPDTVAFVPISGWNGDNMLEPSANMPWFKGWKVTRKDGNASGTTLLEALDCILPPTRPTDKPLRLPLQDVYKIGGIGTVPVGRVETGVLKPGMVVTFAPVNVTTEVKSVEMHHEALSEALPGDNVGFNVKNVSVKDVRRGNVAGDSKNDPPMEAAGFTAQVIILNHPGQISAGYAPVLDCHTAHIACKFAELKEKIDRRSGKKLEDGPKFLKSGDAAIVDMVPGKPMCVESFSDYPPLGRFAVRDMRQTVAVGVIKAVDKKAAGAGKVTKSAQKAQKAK
Summary of the method: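 Isothermal titration calorimetry recorded the heat changes on titrating ligand into eEF1A1. Binding enthalpy and association constant (Ka) were derived from the titration profiles.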

A549 [2] = assay: Antiproliferative activity against human A549 cells after 72 hrs by MTT assay; assay type: functional, cell-based; details: A549, 72 h
U2OS [3] = assay: Antiproliferative activity against human U2OS cells after 72 hrs by MTT assay; assay type: functional, cell-based
CCRF-CEM [4] = assay: Antiproliferative activity against human CCRF-CEM cells after 72 hrs by MTT assay; assay type: functional, cell-based
[5] = Antiproliferative activity against human CEM-DNR-bulk cells after 72 hrs by MTT assay; assay type: functional, cell-based
HCT-116 = assay: Antiproliferative activity against human HCT116 cells after 72 hrs by MTT assay; assay type: functional, cell-based; details: HCT-116, 72 h
K562 [6] = assay: Antiproliferative activity against human K562 cells after 72 hrs by MTT assay; assay type: functional, cell-based; details: K562, 72 h
K562 [7] = assay: Antiproliferative activity against taxol resistant human K562 cells after 72 hrs by MTT assay; assay type: functional, cell-based; details: K562, 72 h
BJ [8] = assay: Antiproliferative activity against human BJ cells after 72 hrs by MTT assay; assay type: cell-based
K562 [9] = assay: Antiproliferative activity against taxol resistant human K562 cells by MTT assay; assay type: functional, cell-based
CCRF-CEM [10] = assay: Antiproliferative activity against human CCRF-CEM cells by MTT assay; assay type: functional, cell-based
[11] = Antiproliferative activity against human CEM-DNR-bulk cells by MTT assay; assay type: functional, cell-based
U2OS [12] = assay: Antiproliferative activity against human U2OS cells by MTT assay; assay type: functional, cell-based
K562 [13] = assay: Antiproliferative activity against human K562 cells by MTT assay; assay type: functional, cell-based
A549 [14] = assay: Antiproliferative activity against human A549 cells by MTT assay; assay type: functional, cell-based
BJ [15] = assay: Antiproliferative activity against human BJ cells by MTT assay; assay type: cell-based
[16] = biological target: T1, Elongation factor 1-alpha 1 (Homo sapiens); assay: Binding affinity to eEF1A1 in human CCRF-CEM cells after 30 mins by Western blot method; assay type: cell-based
[17] = biological target: Pyruvate kinase PKM (Homo sapiens) (UniProt P14618); assay: Binding affinity to PKM2 in human CCRF-CEM cells after 30 mins by Western blot method; assay type: cell-based
[18] = biological target: Actin, cytoplasmic 1 (Homo sapiens) (UniProt P60709); assay: Binding affinity to beta-actin in human CCRF-CEM cells after 30 mins by Western blot method; assay type: cell-based
[19] = biological target: T1, Elongation factor 1-alpha 1 (Homo sapiens); assay: Binding affinity to eEF1A1 in human CCRF-CEM cells after 30 mins by HPLC-MS based SDS-PAGE analysis; assay type: cell-based
Summary of the method: (§1)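 Biotinylated 3-HQ ligands (one linked via the quinolinone benzene ring, one via the 2-phenyl ring) were immobilized on streptavidin magnetic beads and incubated with total protein lysate from CCRF-CEM cells. Bound proteins were released, resolved by SDS-PAGE, and identified by mass spectrometry.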

[20] = biological target: Pyruvate kinase PKM (Homo sapiens) (UniProt P14618); assay: Binding affinity to PKM2 in human CCRF-CEM cells after 30 mins by HPLC-MS based SDS-PAGE analysis; assay type: cell-based; summary of the method: as §1
[21] = biological target: Actin, cytoplasmic 1 (Homo sapiens) (UniProt P60709); assay: Binding affinity to beta-actin in human CCRF-CEM cells after 30 mins by HPLC-MS based SDS-PAGE analysis; assay type: cell-based; summary of the method: as §1

Chain of Pyruvate kinase PKM (Homo sapiens) (P14618 2-531 limits assumed): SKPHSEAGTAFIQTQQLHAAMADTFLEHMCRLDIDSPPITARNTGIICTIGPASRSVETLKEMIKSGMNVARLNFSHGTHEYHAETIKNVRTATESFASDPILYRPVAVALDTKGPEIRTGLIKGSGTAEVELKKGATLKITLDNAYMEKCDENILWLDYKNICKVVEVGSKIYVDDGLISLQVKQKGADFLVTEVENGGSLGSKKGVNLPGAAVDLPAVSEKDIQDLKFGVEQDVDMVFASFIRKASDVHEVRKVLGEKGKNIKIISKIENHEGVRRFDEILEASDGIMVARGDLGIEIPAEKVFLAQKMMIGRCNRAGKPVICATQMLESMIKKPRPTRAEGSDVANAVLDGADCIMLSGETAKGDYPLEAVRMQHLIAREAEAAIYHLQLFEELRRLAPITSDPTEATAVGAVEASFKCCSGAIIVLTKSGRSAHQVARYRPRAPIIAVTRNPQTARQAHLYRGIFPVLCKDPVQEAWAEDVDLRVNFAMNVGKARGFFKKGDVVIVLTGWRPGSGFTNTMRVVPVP

Ka [1] | IC50 (A549 [2]) | IC50 (U2OS [3]) | IC50 (CCRF-CEM [4]) | IC50 (HCT-116) | IC50 (K562 [6]) | IC50 (K562 [7]) | SMILES | IC50 [5] | IC50 (BJ [8]) | further results
2.54 ×10⁶ /M | 50 µM | 50 µM | 49.6 µM | 50 µM | 50 µM | 50 µM | O=C(O)c1cc(-c2[nH]c3ccccc3c(=O)c2O)ccc1N1CCCCC1 | 50 µM | 50 µM | 
 |  |  |  |  |  |  | O=c1c(O)c(-c2ccc(N3CCCCC3)c([N+](=O)[O-])c2)[nH]c2ccccc12 |  |  | IC50 (K562 [9]): 2.02 µM; IC50 (CCRF-CEM [10]): 1.55 µM; IC50 [11]: 3 µM; IC50 (U2OS [12]): 7.51 µM; IC50 (K562 [13]): 0.75 µM; IC50 (A549 [14]): 1.62 µM; IC50 (BJ [15]): 9.83 µM
 |  |  |  |  |  |  | O=C1N[C@H]2[C@H](CS[C@H]2CCCCC(=O)OCCOCCOCCOCCOCCOCCOCCOCCOCCOCCNc2ccc(-c3[nH]c4ccccc4c(=O)c3O)cc2[N+](=O)[O-])N1 |  |  | Activity [16]: inactive; Activity [17]: inactive; Activity [18]: inactive
1.81 ×10⁷ /M | 3.77 µM | 0.58 µM | 1.73 µM | 1.01 µM | 8.3 µM | > 50 µM | NC(=O)c1cc(-c2[nH]c3cc(C(=O)NCc4ccccc4)ccc3c(=O)c2O)ccc1N1CCCCC1 | > 50 µM | > 50 µM | 
1.03 ×10⁷ /M | 50 µM | 50 µM | 49.6 µM | 50 µM | 50 µM | 50 µM | O=C(O)c1cc(-c2[nH]c3ccccc3c(=O)c2O)ccc1N1CCOCC1 | 50 µM | 50 µM | 
 |  |  |  |  |  |  | CCNc1ccc(-c2[nH]c3cc(C(=O)NCCOCCOC(=O)CCCC[C@@H]4SC[C@@H]5NC(=O)N[C@@H]54)ccc3c(=O)c2O)cc1[N+](=O)[O-] |  |  | Activity [19]: Active; Activity [20]: Active; Activity [21]: Active; Activity [16]: Active; Activity [17]: Active; Activity [18]: Active
5.3 ×10⁶ /M | 1.89 µM | 0.56 µM | 1.73 µM | 0.64 µM | 2.39 µM | 32.7 µM | CCCCCNC(=O)c1ccc2c(=O)c(O)c(-c3ccc(N4CCCCC4)c(C(N)=O)c3)[nH]c2c1 | 8.03 µM | 10.2 µM | 
 |  |  |  |  |  |  | CCNc1ccc(-c2[nH]c3ccccc3c(=O)c2O)cc1[N+](=O)[O-] |  |  | IC50 (K562 [9]): 1.96 µM; IC50 (CCRF-CEM [10]): 1.42 µM; IC50 [11]: 3.01 µM; IC50 (U2OS [12]): 9.98 µM; IC50 (K562 [13]): 0.66 µM; IC50 (A549 [14]): 0.94 µM; IC50 (BJ [15]): 9.39 µM
6.8 ×10⁶ /M | 44.4 µM | 50 µM | 16.2 µM | 30.6 µM | 50 µM | 50 µM | NC(=O)c1cc(-c2[nH]c3ccccc3c(=O)c2O)ccc1N1CCOCC1 | 50 µM | 50 µM | 
2.9 ×10⁶ /M | 9.96 µM | 26 µM | 3.34 µM | 4.46 µM | 7.1 µM | 6.41 µM | NC(=O)c1cc(-c2[nH]c3ccccc3c(=O)c2O)ccc1N1CCCCC1 | 21.4 µM | 48.9 µM | 
inactive | > 50 µM | 47 µM | 26.7 µM | 44.2 µM | 48 µM | 27.4 µM | O=c1c(O)c(-c2ccccc2)[nH]c2ccccc12 | 22.5 µM | > 50 µM | 
1.27 ×10⁷ /M |  |  |  |  |  |  | O=C(O)/C=C/c1nn(Cc2ccc(Cl)cc2Cl)c2cc(C(F)(F)F)ccc12 |  |  | 
 |  |  |  |  |  |  | CCN(CC)c1ccc(-c2[nH]c3ccccc3c(=O)c2O)cc1[N+](=O)[O-] |  |  | IC50 (K562 [9]): 2.71 µM; IC50 (CCRF-CEM [10]): 1.72 µM; IC50 [11]: 6.75 µM; IC50 (U2OS [12]): 8.57 µM; IC50 (K562 [13]): 0.75 µM; IC50 (A549 [14]): 1.89 µM; IC50 (BJ [15]): 9.73 µM

— ChEMBL document CHEMBL4020837, “Identification of Eukaryotic Translation Elongation Factor 1-α 1 Gamendazole-Binding Site for Binding of 3-Hydroxy-4(1 H)-quinolinones as Novel Ligands with Anticancer Activity” (J Med Chem, 2018)
